# Shown are actives, neighbours in structure and some others; about 1.4% of the full set was active somewhere.
# UCH37 DUB inh: inhibitors of human UCH37 deubiquitinase, primary screen, biochemical, Ub-AMC cleavage, fluorescence. Ubiquitin carboxyl-terminal hydrolase isozyme L5 (Homo sapiens), Q9Y5K5. inhibition, % (concentration not given with the values). 330,000 tested, 0.33% active. AID 588478, 2011. purified proteasome/UCH37;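 active means mean inhibition over replicate wells above about 20%, limit read from the data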;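 further: 0% = compound-free wells with enzyme and 100% = wells lacking proteasome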
#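 Material: human UCH37 enzyme supplied as purified proteasome complex / Amount: 0.15 nM proteasome as dispensed / Buffer or medium: pH 7.4 Tris-HCl (50 mM) with ovalbumin, ATP-MgCl2, DTT / Times: preincubation 30 min, reaction 25 min, room temperature / Technique: AMC fluorescence from Ub-AMC cleavage, excitation 355 nm, emission 460 nm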
# TbMetRS inhib: T. brucei MetRS inhibitors, primary screen, biochemical, luminescence. AID 624268, 2012. purified T. brucei MetRS, ATP depletion, Kinase-Glo luminescence. 360,000 tested, 0.4% active. inhibition, % at 11.9 µM;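 active means inhibition above a per-plate cutoff of the control wells' mean inhibition plus 3 SD, cut at about 5.5% in these data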;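 further: 0% = DMSO wells median and 100% = median of wells with control inhibitor compound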
#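 Measured by: Kinase-Glo luciferase luminescence reporting remaining unconsumed ATP. Material: purified T. brucei MetRS enzyme. Doses: 11.9 µM compound single dose, 0.9% DMSO. Medium: HEPES buffer containing pyrophosphatase, BSA, spermine, DTT. Times: 15 min preincubation, 2 h reaction, all 25 °C. Reagent: methionine, ATP and bulk E. coli tRNA.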
# Rin1 Abl inh: inhibitors of Rin1-Abl protein binding, primary screen, biochemical, TR-FRET; inhibition, % at 7.35 µM; 360,000 tested, 0.4% active; in the data active means inhibition above about 5%, passing the limit was not always enough
# ATG4B inhibitor: ATG4B protease inhibitors, primary screen, biochemical, fluorescence, uHTS; Cysteine protease ATG4B (Homo sapiens), Q9Y4P1; ATG4B cleavage of LC3-PLA2, NBD-HPC fluorescence, 1 h; inhibition, % at 8.33 µM; 340,000 tested, 0.51% active; in the data active means inhibition above about 40%
# Target sequence (Q9Y4P1 whole entry, looked up): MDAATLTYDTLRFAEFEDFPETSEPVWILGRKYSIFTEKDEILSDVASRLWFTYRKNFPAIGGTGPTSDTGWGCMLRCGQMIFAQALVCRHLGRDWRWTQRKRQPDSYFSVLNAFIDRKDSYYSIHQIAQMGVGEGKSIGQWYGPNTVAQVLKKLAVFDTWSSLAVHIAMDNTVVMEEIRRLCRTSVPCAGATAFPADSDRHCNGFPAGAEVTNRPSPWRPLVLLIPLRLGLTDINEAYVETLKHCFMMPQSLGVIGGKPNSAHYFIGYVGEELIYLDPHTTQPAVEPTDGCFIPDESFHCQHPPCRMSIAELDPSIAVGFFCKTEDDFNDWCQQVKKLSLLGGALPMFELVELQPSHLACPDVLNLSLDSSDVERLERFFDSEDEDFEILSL
# ATG4B conf: ATG4B protease inhibitors, retest, confirmation, biochemical, fluorescence, single concentration. shares compounds with ATG4B inhibitor. ATG4B protease fluorescent substrate cleavage assay. inhibition, % at 8.33 µM. 320 tested, 92% active. AID 504757, 2011; in the data active means inhibition above about 39%
# PLA2 ctr: PLA2 enzyme inhibition, counter-screen for ATG4B inhibitor project, biochemical, single concentration, uHTS hits; shares compounds with ATG4B inhibitor; 1,600 tested, 66% active; inhibition, % at 8.33 µM; purified PLA2, NBD-C6-HPC fluorescence, 45 min; in the data active means inhibition above about 50%
# The depositor's hits bear a star; . = no result given.
SMILES,UCH37 DUB inh,TbMetRS inhib,Rin1 Abl inh,ATG4B inhibitor,PLA2 ctr,others
CCOC(=O)c1c(N2C(=O)Nc3cc(Cl)c(Cl)cc3N2O)sc2c1CCCCC2,1,-1,3,77*,92*,
CCN(CC)c1nc(Nc2ccccc2)nc(Oc2ccc(C(=O)OC)cc2)n1,0,-1,-2,-1,.,
Cc1cccc(NC(=S)Nc2ccc(Oc3ccccc3)cc2)n1,7,0,-2,44*,45,ATG4B conf=67*
COC(=O)C(C)N(C(=O)c1ccc(C(=O)c2ccccc2)cc1)c1c(C)cccc1C (stereo not given),3,1,-2,57*,47,ATG4B conf=58*
O=C1c2cccc(Cl)c2C(=O)c2c1cccc2N1CCCC1,7,-2,-4,48*,63*,
Cc1cccn2c(=O)c(/C=C(\C#N)C(=O)NCc3ccco3)c(N3CCCC(C)C3)nc12 (stereo not given),6,-1,2,51*,68*,
O=C(Cc1cccc(C(F)(F)F)c1)NCc1cccc(Cl)c1,1,4,-2,-1,.,
Cn1cccc1/C=C1\CCC/C(=C\c2cccn2C)C1=O,6,-1,-1,45*,59*,
COc1ccc(NC(=O)CCCN2C(=O)C(c3ccccc3)Oc3cccnc32)cc1OC (stereo not given),2,0,-1,-3,.,
CC(C)c1ccc(NC2CCCN(C(=O)c3cc(C(C)C)[nH]n3)C2)cc1 (stereo not given),3,0,0,43*,46,ATG4B conf=74*
CCOc1cc(/C=N/NC(=O)c2cccnc2)ccc1OCC(=O)N(C)C,.,-1,1,9,.,
Cc1ccccc1NC(=O)Cc1nnc(SCC(=O)Nc2ccccc2)n1C,3,-1,-2,-9,.,
CCOC(=O)c1c(CN2CCN(CC#N)CC2)n(C)c2cc(Br)c(OC)cc12,5,0,0,0,.,
COc1cccc(/C=C2\N=C3CCCCCN3C2=O)c1,6,0,-2,-8,.,
O=C(N/N=C/c1sc(=O)[nH]c1-[n+]1ccccc1)c1ccccc1[O-],.,0,-3,14,.,
COc1ccc(C(=O)/C=C/c2cccc(OCc3ccccc3)c2)cc1CSCC(=O)O,10,0,-2,49*,61*,
Cc1cccn2c(=O)c(/C=C(\C#N)C(=O)NCc3ccco3)c(N3CCCCC3)nc12,2,0,0,63*,60*,
COc1ccc(N2CC(C(=O)NN=Cc3cc([N+](=O)[O-])ccc3O)CC2=O)cc1 (stereo not given),8,.,.,.,.,
Cc1ccc(NC2=C/C(=N/S(=O)(=O)c3cccs3)c3ccccc3C2=O)cc1,.,0,0,8,.,
Cc1ccccc1-n1c(=S)[nH]c2nc3c(cc2c1=O)CCCC3,3,0,1,-9,.,
COC(=O)C1=C(C)N(Cc2cccnc2)C(=O)/C1=C\c1sccc1C,8,-1,-4,42*,54*,
CC(CNC(=O)CN1C(=O)CCSc2ccccc21)c1ccccc1 (stereo not given),3,-1,-3,3,.,
O=P(O)(O)c1ccccc1OCCCCCOc1ccccc1P(=O)(O)O,1,0,0,1,.,
COc1ccc(C(=O)Nc2ccc(NC(=O)c3ccco3)cc2)cc1,-7,-1,-1,5,.,
Oc1ccc2ccccc2c1/C=N/Nc1nnc(-c2ncc[nH]2)c2ccccc12,.,1,4,48*,39,ATG4B conf=49*
O=C1NC(=O)/C(=C\c2ccccc2Oc2ccc(F)c(F)c2)S1,-2,0,1,57*,48,
Cc1ccc(/C=C2\SC(=S)N(C(Cc3ccccc3)C(=O)O)C2=O)cc1 (stereo not given),9,0,-3,48*,22,ATG4B conf=79*
O=C(CCC(=O)NNC(=O)COc1ccccc1)NCc1ccccc1,3,-1,-2,2,.,

# Source: PubChem BioAssay (several laboratories)
